From ChEMBL document CHEMBL4513216, “Probing the Open Global Health Chemical Diversity Library for Multistage-Active Starting Points for Next-Generation Antimalarials” (ACS Infect Dis, 2020) come the findings set out here.

A short description of this series: Toxicity liver stage against HepG2, at 10uM. It counts as cell-based. The arrangement: test concentration 10 uM, cell line HepG2-A16-CD81EGFP. The settings on record: human, HepG2-A16-CD81EGFP cells; read-out: INHIBITION
The procedure, abridged: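 Uninfected HepG2-A16-CD81EGFP cells, 3 × 10^3 per well, 1536-well, plated on prespotted compound at 10 μM final, parasite-free screening media added to match infected plates; puromycin 10 μM positive, DMSO 0.5% negative; run in parallel with 48 h PbLuc assay at 37 °C, 5% CO2; viability by CellTiter-Glo luminescence, normalized to controls.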
For `O=C(c1cnccn1)N1C[C@@H]2OCC(=O)N(CC3CCCCC3)[C@@H]2C1`, the cytotoxicity at 10 µM is -4.97%. The result for `COc1cc2c(cc1OC)C(=O)C(Sc1nnnn1C)C2` (stereo unspecified) reads -13.7%; that for `COCCSc1ccc(-n2ccnc2)nn1`, 6.11%. The result for `COCCNC(=O)NCc1cc(-c2ccncc2)n(C2CCCC2)n1` reads -8.71%; that for `O=C(Cc1ccc(F)cc1)NCCc1ccoc1`, -10.5%; that for `O=C(NCc1cccs1)NCC1(O)CCc2ccccc2C1` (stereo unspecified), -13.8%. In the case of `CC(C)n1nc(CNc2ncccn2)c2c1CN(S(C)(=O)=O)CC2`, the cytotoxicity at 10 µM was -138%.

In the case of `CCS(=O)(=O)N1Cc2c(Cn3ccnc3)nn(C)c2C1`, the cytotoxicity at 10 µM was -2.85%. As for `CC(C)N1c2sc(-c3ccsc3)nc2CC1C(=O)NC1CC1` (stereo unspecified), the figure is 8.67%; as for `CS(=O)(=O)N1CCOCC12CCN(c1nncs1)CC2`, 6.74%. As for `CN(C)c1ncnc2c1CCN(c1cc(C(F)(F)F)ncn1)CC2`, the cytotoxicity at 10 µM amounted to 9.55%. The result for `Cc1noc(C2CCCCN2C(=O)NCc2ccco2)n1` (stereo unspecified) reads 0.986%; that for `Cc1ccnc(OCC(=O)N2CCC(C(N)=O)CC2)n1`, -17.7%. The result for `CC1CCN(C(=O)c2cc(NC(=O)c3ccccc3)n(C)n2)CC1` reads 5.17%.

For the compound `Cn1nc(C(=O)N2CCCCCC2)cc1NC(=O)c1ccccc1`, the cytotoxicity at 10 µM is -0.942%.

For `Cc1ncc2c(n1)CCCC2NC(=O)c1cnn(Cc2ccccc2)c1` (stereo unspecified), the cytotoxicity at 10 µM was -4.49%. Take `Cc1nc2cc(-c3nccn3C)nn2c(N2CCCC2)c1C`: the cytotoxicity at 10 µM was 4.53%. As for `Cc1nc(C)n(CC2CCCN(c3ccnc(-c4ccccc4)n3)C2)n1` (stereo unspecified), the cytotoxicity at 10 µM turned out to be 39.4%.

With `CC(C)(C)n1cc(C#N)cc1NC(=O)CCNC(=O)c1ccco1`, the cytotoxicity at 10 µM was determined as 1.95%. The result for `CCCn1cnc(S(=O)(=O)Nc2cccnc2-n2cccn2)c1` reads 15.4%; that for `Cc1cnn(CC2CN(CC(=O)Nc3c(C)nn(C)c3C)CCO2)c1` (stereo unspecified), 1.08%; that for `CCOC(C)c1nccn1Cc1cc(C)on1` (stereo unspecified), 8.41%.

As to `Cn1cnnc1C1CCN(c2nc3ccccc3o2)CC1`, the cytotoxicity at 10 µM stood at 14.1%. As for `CN(Cc1ncnn1C)C(=O)CCn1ccc2ccccc21`, the figure is 1.16%. The result for `Cc1cc(NC(=O)CNC(C)(C)c2nc(C)c(C)s2)no1` reads 13.3%; that for `CS(=O)(=O)Nc1cccc(CNC(=O)CCNC(=O)c2cccs2)c1`, 0.466%.

With `COc1cccc(NC(=O)CCCc2nc(C(C)C)no2)c1`, the cytotoxicity at 10 µM stood at 6.39%.

As for `Cc1cc(C(=O)N(CC2CCCO2)c2ccncc2)c(C)o1` (stereo unspecified), the cytotoxicity at 10 µM was -8.97%. On to `COc1ncccc1CNCc1c(C(C)C)nn(C)c1OC`, for which the cytotoxicity at 10 µM was -1.68%. As for `O=C(NCc1nnc2n1CCCCC2)N(Cc1ccncc1)C1CC1`, the figure is 9.66%; as for `CC(C#N)CSc1ccccc1NCC(=O)Nc1ccccc1` (stereo unspecified), 6.24%; as for `CC1CCN(CCNC(=O)C2CCN(C(=O)NC(C)C)CC2)CC1`, 8.21%. As for `Cc1ccc(C(=O)NCC(O)c2ccc(F)c(F)c2)c(=O)[nH]1` (stereo unspecified), the figure is -3.09%; as for `Cc1n[nH]c(C2CN(C(=O)c3coc(Br)c3)CCO2)n1` (stereo unspecified), -11.3%. As for `CCn1cnnc1C1CCN(C(=O)c2ccc3ccccc3n2)CC1`, the figure is 6.13%; as for `O=C(NCC1CC1)C1CSCN1S(=O)(=O)c1ccccc1F` (stereo unspecified), 5.02%; as for `CC1(C)CN(CC(F)(F)F)CCN1CC(=O)NC1CCCC1`, 10.4%.

As for `O=C(CNc1ccc(F)cc1OCC(F)(F)F)NCC(F)(F)F`, the cytotoxicity at 10 µM amounted to 3.87%. Turning to `CCc1nc(CC(=O)N2CCC(C(=O)N(CC)CC)CC2)cs1`, the cytotoxicity at 10 µM was -1.42%.

`Cc1cc(C(=O)CN2CCN(c3ncccn3)CC2)c(C)n1C(C)C`: the cytotoxicity at 10 µM was 9.71%. As for `CC(=O)NC(C)C(=O)Nc1ccc(OCc2cccc(F)c2)cc1C` (stereo unspecified), the figure is 0.305%. As for `O=C(COCC(F)(F)F)NC1CCCc2cc(OC(F)F)ccc21` (stereo unspecified), the cytotoxicity at 10 µM was -5.36%. As for `COc1cc(Cl)c(C)cc1NC(=O)CNc1ccn(CC(N)=O)n1`, the figure is 9.8%.

Take `O=C(Cc1ccccc1O)NC1CCCN(c2ccccc2F)C1=O` (stereo unspecified): the cytotoxicity at 10 µM is -13.7%.

Consider `CC(C)C(NC(=O)c1ccccc1F)C(=O)Nc1cnn(C)c1` (stereo unspecified), for which the cytotoxicity at 10 µM was -7.58%.

Take `O=C(NCCn1cnnc1C1CC1)c1c(O)cc(F)cc1F`: the cytotoxicity at 10 µM is -1.88%.

For `Cc1nc2ccccn2c1CN(Cc1cccnc1)CC1CCCO1` (stereo unspecified), the cytotoxicity at 10 µM was -7.1%. The result for `Cc1ccc(CN2CCO[C@@H]3[C@@H](OCc4cccnc4)CC[C@@H]32)o1` reads 8.37%; that for `O=c1ccc2c(n1CC1CC1)CCN(c1ncccn1)CC2`, 7.17%. As for `CCS(=O)(=O)N1C[C@H]2CC[C@@]3(N=C(C)N(CC(C)C)C3=O)[C@H]2C1`, the figure is -85%; as for `Cc1noc(-c2ccc(N(C)Cc3ccncn3)nc2)n1`, 1.11%. As for `Cc1nc2c(c(N3CCC(O)(Cn4ccnc4)CC3)n1)CCNCC2`, the figure is 1.37%. Turning to `O=C(O)CC[C@@H]1CN(c2ncnc3[nH]ccc23)CC[C@@H]1N1CCOCC1`, the cytotoxicity at 10 µM is -15.8%. The result for `COc1ccc(-c2noc(Cn3cnc(C)c3)n2)c(OC)c1OC` reads -13.2%; that for `Cc1cc(-c2cccc3c2CCNC3)cnc1-n1cnnc1`, -0.972%. The result for `CC(N)C(=O)N1CCC(Oc2cccc(C(F)(F)F)c2)CC1` (stereo unspecified) reads -8.54%. The result for `CC(C)(C(=O)NCC1CCN(Cc2ncc[nH]2)C1)c1ccccc1` (stereo unspecified) reads 2.15%; that for `CNC(=O)CCCNc1cc(C)nc2cc(C)nn12`, -5.97%.

With `Cc1ccc(OCC2CCCN(c3cc(C(N)=O)ccn3)C2)cc1` (stereo unspecified), the cytotoxicity at 10 µM was found to be 11.1%. As for `O=C1NCCCc2[nH]c(Cc3cccc(F)c3)nc21`, the figure is -3.47%; as for `CCCc1nnc(N2CCN(C3CCCC3)CC2)o1`, -13.8%; as for `CCc1ocnc1C(=O)N1CCN(c2ccc3ccccc3c2)CC1`, 2.99%. As for `CCc1cn[nH]c1C1CCN(c2cc(C)c3cc(OC)ccc3n2)CC1`, the figure is 1.93%. As for `CCN(CC)Cc1cc(C(=O)N2CCCC(O)(CO)C2)c(C)o1` (stereo unspecified), the cytotoxicity at 10 µM was determined as 7.87%.

`O=C(c1cc[nH]n1)N1CCc2ccc(S(=O)(=O)N3CCOCC3)cc2C1`: the cytotoxicity at 10 µM was 5.18%. As for `O=C(NC[C@H]1CCCN1)c1cc(COc2cccc(C(F)(F)F)c2)[nH]n1`, the figure is -7.59%; as for `CC(C)(O)CCc1ccc(C(=O)N2CCN(CC3CCCC3)CC2)cc1`, 12.4%. For `CCc1cnc(N2CCCOC(CN3CCCC3)C2)nc1` (stereo unspecified), the cytotoxicity at 10 µM was -5.77%. The result for `CCc1cc(C(=O)N2CC[C@@H](c3ccc4c(c3)OCO4)[C@H](O)C2)ccn1` reads 1.48%; that for `CCC(C)NC(=O)NCc1cc2n(n1)CCCN(C1CCCCC1)C2` (stereo unspecified), 3.11%. As for `Cc1noc([C@@H]2CCCN2C(=O)C2CCN(C(=O)C3CCC3)CC2)n1`, the figure is -14.4%; as for `Cc1n[nH]c(C)c1NC(=O)CN1CCCC1c1noc(C2CC2)n1` (stereo unspecified), 2.94%. As for `Cc1cc(CN2CCN(c3ccc4nncn4n3)CC2)no1`, the figure is -4.6%. For `Cc1ccc(CN(C)C(=O)c2ccc(NC3CC3)nc2)o1`, the cytotoxicity at 10 µM was -5.57%. As for `Cc1nc(C(C)C)sc1C(=O)NCCNc1ncccn1`, the figure is -2.02%; as for `CC(C)n1nc2c(cc1=O)CN(Cc1nc3ccccc3o1)CC2`, -2.19%; as for `COCCN1CCC(CNC(=O)C2(c3cc(C)cc(C)c3)CC2)CC1`, -7.94%. As for `Cn1cc(-c2nc(CN3CCOC(Cn4cncn4)C3)cs2)cn1` (stereo unspecified), the cytotoxicity at 10 µM was -1.41%. The result for `Cc1nnc2n1CCN(Cc1csc(-c3ncccn3)n1)C2` reads -38.1%.

For `c1coc(-c2noc(CN3CCc4cncnc4C3)n2)c1`, the cytotoxicity at 10 µM was -9.39%. The result for `Cc1nc(C2CCCN2CCS(C)(=O)=O)no1` (stereo unspecified) reads -5.07%; that for `c1nc(N2CCOCC2)ncc1-c1cncn1CCCN1CCCCC1`, -7.08%; that for `Cc1nc(N)c2ccc(C3CCCN3)nc2n1` (stereo unspecified), 3.67%. For `Cc1cc(CN2C[C@H](N3CCOCC3)[C@@H]3OCCC[C@@H]32)oc1C`, the cytotoxicity at 10 µM was -139%.

Consider `O=C([C@H]1CN(Cc2cccnc2)C[C@H]2OCC[C@@H]12)N1CCCO1`, for which the cytotoxicity at 10 µM turned out to be 8.98%. On to `CN1CCC2(C=C(C(=O)N3CCCC3)c3ccccc32)CC1`, for which the cytotoxicity at 10 µM worked out at 1.97%. As to `O=C(Cc1cccnc1)N1CCC2(CCN(CC3CCCCC3)C2)CC1`, the cytotoxicity at 10 µM was -1.28%. As for `CN1CCC2(CCN(CC3CCOCC3)CC2)C1=O`, the figure is 6.77%; as for `CNC(=O)[C@H]1C[C@@H]2CCN(Cc3nccs3)C[C@H]2O1`, -75.9%. The result for `c1cncc(-c2ccc3c(c2)CCC32CCN(Cc3ccco3)CC2)c1` reads 17.1%.

Take `COc1cc(N2CCC[C@]3(C(=O)O)CN(C(C)C)C[C@@H]3C2)ncn1`: the cytotoxicity at 10 µM stood at 4.14%. As for `C[C@@H]1CN(C2CCOC2)C[C@]12CCN(c1cccnc1)C2=O` (stereo partly specified), the figure is 7.49%; as for `COCC(=O)N1C[C@@H](OCc2cccnc2)[C@H]2OCCC[C@@H]21`, 2.53%. The result for `COc1ccc(CN2C[C@@H]3OCCN(CCN(C)C)[C@@H]3C2)cc1` reads -86.9%; that for `N#CC1(C(=O)N2C[C@@H]3CC[C@H]2CN(Cc2ccncc2)C3)CCOCC1`, -11.9%; that for `COCCN1C[C@@H]2CC[C@H]1CN(C(=O)CCn1cc(Cl)cn1)C2`, 7.62%.
